Sampled rows, rich in hits. Any-hit rate of the full collection: about 2.4%.
NPY1 pot ag: NPY-Y1 receptor potentiators or agonists, primary screen, cell-based; Neuropeptide Y receptor type 1 (Homo sapiens), P25929; NPY-Y1 expressing cells, potentiator/agonist activation; activation, % at 3.6 µM; hit rate 0.37% among 220,000; AID 1304, 2008; in the data active means activation above about 33%, passing the limit was not always enough;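 further: cells stimulated with NPY at EC10 then isoproterenol at EC100; 0% = low agonist plus stimulus and 100% = saturating agonist plus stimulus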
S1P4 antag: S1P4 receptor antagonists, primary screen, cell-based. Sphingosine 1-phosphate receptor 4 (Homo sapiens), O95977. S1P4-expressing cells, antagonist mode, reporter read-out. inhibition, % at 4.98 µM. hit rate 0.26% among 220,000. AID 1510, 2009; in the data active means inhibition above about 29%;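 further: 0% = wells stimulated with agonist and 100% = vehicle wells without agonist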
S1P4 ag: S1P4 receptor agonists, primary screen, cell-based | Sphingosine 1-phosphate receptor 4 (Homo sapiens), O95977 | S1P4-expressing cell line, agonist reporter assay | activation, % at 4.98 µM | hit rate 0.35% among 220,000; in the data active means activation above about 11%;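 further: 0% = DMSO vehicle and 100% = reference agonist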
NPY Y1 blocker: NPY-Y1 receptor antagonists, primary screen, cell-based; Neuropeptide Y receptor type 1 (Homo sapiens), P25929; hit rate 1% among 200,000; AID 1040, 2008; HEK293-CNG Y1 cells, membrane potential fluorescence; NPY at EC95, then isoproterenol; inhibition, % at 3.6 µM;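 active means inhibition above the campaign mean inhibition of all tested compounds plus 3 SD, cut at about 20% in these data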;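 further: 0% = DMSO wells given NPY plus isoproterenol and 100% = isoproterenol alone without NPY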
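Test system – HEK293 Y1/CNG channel cell line · Also added – NPY agonist 25 nM, then isoproterenol 1 µM plus Ro 20-1724 25 µM · Compound dosing – one concentration, 3.6 µM, in 0.4% DMSO · Schedule – compound incubation 1 h at room temperature, readout 45 min post-stimulation · Technique – fluorescence, membrane potential probe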
NPY-Y2 antag: NPY-Y2 receptor antagonists, primary screen, cell-based; Neuropeptide Y receptor type 2 (Homo sapiens), P49146; inhibition, % at 2.7 µM; hit rate 0.99% among 140,000; NPY-Y2 expressing cells, antagonist mode; AID 793, 2007;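 further: 0% = vehicle with agonist challenge and 100% = reference antagonist with challenge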
Target sequence (P49146 whole entry, looked up): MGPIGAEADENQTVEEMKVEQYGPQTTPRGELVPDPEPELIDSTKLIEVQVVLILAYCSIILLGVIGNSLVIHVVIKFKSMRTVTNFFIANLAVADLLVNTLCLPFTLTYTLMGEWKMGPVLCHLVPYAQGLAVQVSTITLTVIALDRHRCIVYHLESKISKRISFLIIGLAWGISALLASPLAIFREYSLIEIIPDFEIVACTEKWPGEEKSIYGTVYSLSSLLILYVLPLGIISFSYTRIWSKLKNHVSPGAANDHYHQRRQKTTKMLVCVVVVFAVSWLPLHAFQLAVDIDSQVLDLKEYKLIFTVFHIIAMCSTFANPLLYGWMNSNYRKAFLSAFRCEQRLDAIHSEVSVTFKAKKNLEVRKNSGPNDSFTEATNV
NPY2 pot ag: NPY-Y2 potentiators or agonists, primary screen, cell-based | Neuropeptide Y receptor type 2 (Homo sapiens), P49146 | cells expressing NPY-Y2, potentiator/agonist read-out | activation, % at 3.6 µM | hit rate 0.45% among 220,000 | AID 1359, 2008; in the data active means activation above about 27%;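 further: cells stimulated with NPY near EC25 plus isoproterenol at EC100; 0% = vehicle plus submaximal agonist and 100% = vehicle plus saturating agonist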
NPY-Y1 ant conf: NPY-Y1 receptor antagonists, retest of hits, confirmation, HEK293-CNG cells, membrane potential fluorescence, triplicate; shares compounds with NPY Y1 blocker; cAMP; NPY challenge against isoproterenol-raised cAMP; inhibition, % at 3.6 µM; hit rate 21% among 1,200; AID 1254, 2008; in the data active means inhibition above about 20%;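 further: 0% = vehicle with agonist plus stimulus and 100% = stimulus alone without agonist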
NPY2 antag ctr: NPY-Y2 receptor antagonists, selectivity check, confirmation, counter-screen for NPY-Y1 antagonist project, HEK293-CNG cells, membrane potential fluorescence, triplicate; shares compounds with NPY Y1 blocker; antagonism; cells given NPY, then isoproterenol; inhibition, % at 3.6 µM; hit rate 28% among 1,200; AID 1255, 2008;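 further: 0% = DMSO with agonist challenge and 100% = reference antagonist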
Active calls of the source: *; nt = not tested or not shown. Unless noted, no stated cut-off is given here; in the data, active means inhibition above about 17%; inactive means the rest.

SMILES	NPY1 pot ag	S1P4 antag	S1P4 ag	NPY Y1 blocker	NPY-Y2 antag	NPY2 pot ag	NPY-Y1 ant conf	NPY2 antag ctr
Cc1csc(=Nc2cccnc2)n1CC1CCCCC1	5.9	-12.4	2.6	0.5	3.5	-8.3	nt	nt
CCN(CC)CCSc1nc2ccccc2c(=S)n1-c1ccccc1	-50.1	2.1	0.1	57.1*	nt	-29.8	20.1*	23.7*
O=[N+]([O-])c1ccc(S(=O)(=O)Nc2nc3ccccc3nc2Nc2ccccc2)cc1	26.1	-29.1	1.8	-2.8	nt	0.9	nt	nt
CCCCCCCC[n+]1cccc2c3ccccc3ccc21	-17.9	-15.8	0.5	51.3*	nt	-6.5	42.7*	25.9*
CCCCCCn1c2c(c(=N)c3c1CCC3)CCC2	-71.5	-1.6	-0.3	23.7*	3.2	3.9	29.2*	16.7
Cc1ccc(Cc2cnc(N3C(=N)SC(C)C3=O)s2)cc1 (configuration not stated)	-26.2	0.8	1.4	25.6*	nt	-35.0	11.6	11.7
CCNc1nc(NC(C)CC)nc(Oc2ccc(OCC)nn2)n1 (configuration not stated)	11.8	-24.5	1.5	7.5	nt	9.3	nt	nt
Cc1cccc(OCC(=O)NNC(=O)C2CCCCC2C(=O)O)c1 (configuration not stated)	8.1	-9.0	-0.1	-2.0	2.5	-1.9	nt	nt
O=C(CSc1nnc(CNC(=O)c2ccco2)o1)Nc1nc2ccccc2s1	-0.9	-2.7	-1.0	-4.2	nt	-16.8	nt	nt
N#CC(C#N)C(c1ccsc1)c1c(-c2ccccc2)[nH][nH]c1=O (configuration not stated)	-17.4	-4.6	2.5	23.9*	10.4	8.2	34.3*	34.0*
O=C1CC(=C(c2ccccc2)c2ccccc2)C(=O)N1CCN1CCN(c2cccc(Cl)c2)CC1	-14.9	-32.7	0.0	10.1	7.8	-11.2	nt	nt
CCN(CC)CCn1c(NCc2ccco2)nc2ccccc21	-21.3	4.7	-1.1	3.4	2.1	-6.0	nt	nt
CCOC(=O)c1c(C)noc1CP(=O)(c1ccccc1)c1ccccc1	-22.0	-2.7	1.1	31.4*	16.6	-13.2	15.7	8.8
Cc1cc(N2CCN(c3cccc(C)c3C)CC2)nc(-c2ccccc2)n1	-22.9	-0.2	0.9	20.9*	13.8	-33.6	21.8*	17.4*
CCOc1ccc(C(C)=O)cc1CSc1nnc(-c2cccs2)n1CC1CCCO1 (configuration not stated)	-21.2	-14.8	-0.7	27.3*	4.6	-28.9	6.0	4.7
Brc1ccc(-c2csc(/N=C/N3CCCC3)n2)cc1	-10.6	-25.8	0.6	31.9*	nt	-26.5	31.4*	12.9
CCOC(=O)c1c(NC(=O)Cc2cccs2)sc(C)c1C	-52.1	1.5	1.7	21.2*	7.1	-17.4	2.6	3.3
CC(NC(=O)COC(=O)CCNC(=O)c1ccco1)C12CC3CC(CC(C3)C1)C2 (configuration not stated)	-30.5	8.8	2.7	20.3*	4.1	-24.7	22.1*	27.1*
Cc1ccc(-n2ncc(C#N)c2N)cc1	0.5	-15.7	2.1	nt	nt	-16.1	nt	nt
CN(C(=O)c1ccc(=O)n(Cc2ccc(Cl)cc2)c1)c1ccccc1	2.5	-14.7	2.2	-1.2	nt	-10.1	nt	nt
CCC(C)(C)n1nnnc1CN(Cc1ccc(Cl)cc1)Cc1ccco1	-37.1	8.7	0.5	24.3*	17.0	-23.4	17.1	14.0
CC(=S)c1c(C)cc2cc(C)ccn12	8.1	-10.8	0.7	-0.5	-0.7	11.4	nt	nt
O=C(OCN1C(=O)c2ccccc2C1=O)c1ccc2c(=O)n3c(nc2c1)CCC3	15.3	-20.3	1.2	-5.5	-0.4	2.0	nt	nt
Cc1nn(C)cc1CNC(=O)c1cc2n(n1)C(C(F)(F)F)CC(c1cccs1)N2 (configuration not stated)	11.8	-13.0	1.1	-0.3	1.4	6.7	nt	nt
Cc1cccc[n+]1CCCCCCCCCC[n+]1ccccc1C	0.1	-6.6	1.1	0.4	nt	-3.4	nt	nt
SMILES	NPY1 pot ag	S1P4 antag	S1P4 ag	NPY Y1 blocker	NPY-Y2 antag	NPY2 pot ag	NPY-Y1 ant conf	NPY2 antag ctr
CC(C)(CO)NCC#Cc1ccccc1	3.0	2.9	-0.8	11.3	nt	7.1	nt	nt
CCS(=O)(=O)c1ccc2oc(SCC(=O)N3CCCCC3)nc2c1	10.7	0.1	-1.4	0.1	nt	5.8	nt	nt
O=C1CSC(c2cccnc2)N1c1ccccc1 (configuration not stated)	-15.4	7.7	-0.2	nt	nt	8.1	nt	nt
COC(=O)CNC(c1ccccc1)c1cc(Br)ccc1NS(=O)(=O)c1ccccc1 (configuration not stated)	-31.0	-10.3	-0.5	26.7*	16.6	-2.6	-1.3	3.5
COn1c(SCc2ccc(Cl)cc2)nc2ccccc2c1=O	-52.1	-7.9	0.3	38.3*	10.2	-15.8	27.1*	21.2*
CC(=O)NC1(c2ccccc2)CCN(c2cc(C)nc(-c3ccccc3)n2)CC1	-11.1	1.2	-0.5	46.4*	nt	-22.9	34.4*	46.0*
CCCCC(CCC(=O)Nc1ccccc1C(=O)OCC)C(=O)O (configuration not stated)	-15.9	1.0	-0.1	23.1*	11.5	-64.0	11.4	12.7
OCCNCc1cc(Br)ccc1OCc1ccc(F)cc1	-32.5	-0.1	0.1	6.0	nt	-13.2	nt	nt
CCOC(=O)N1CCN(CC(O)COCc2ccc(Cl)cc2)CC1 (configuration not stated)	3.6	2.8	1.9	1.9	1.3	6.1	nt	nt
COC(=O)c1c(-c2c(Cl)cccc2Cl)noc1C(=O)NN	13.2	2.6	1.3	nt	nt	-3.9	nt	nt
COc1ccccc1CNC(=O)CSc1nc2ccccc2c(=O)n1CCCN1CCOCC1	20.5	-2.8	-0.4	5.3	nt	12.9	nt	nt
Cc1ccc(CNC(=O)c2cc(C)nn2-c2ccccc2)cc1	6.1	-5.1	0.4	nt	nt	-5.4	nt	nt
Cc1ccc(Cl)cc1N1CCN(C(c2ccc(C#N)cc2)c2nnnn2C2CCCC2)CC1 (configuration not stated)	-11.6	-5.4	-0.1	27.5*	13.6	-18.0	18.4	13.2
O=C(CCCN1C(=O)/C(=C/c2ccccc2Cl)SC1=S)NNC(=O)c1cccnc1	4.1	5.9	-0.2	nt	nt	-33.6	nt	nt
CCc1ccc(S(=O)(=O)c2n[nH]n3c2nc(=O)c2ccccc23)cc1	-11.3	-8.2	0.7	24.1*	12.2	-12.3	7.6	6.9

Screening data deposited in PubChem BioAssay by The Scripps Research Institute Molecular Screening Center.
